# Calls of active or inactive are those of the source. The calls are words filed in the database; no cut-off is given here.
# Assays:
# [1] = test system: Rattus norvegicus; assay: Apparent volume of distribution in rat at 1 mg/kg, iv; type: ADME, organism-based; set-up: dose 1 mg/kg, route intravenous; conditions: in vivo
# Procedure, shortened: (§1)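 Rat pharmacokinetics were run at 1 mg/kg, given iv or by intratracheal instillation, with 2−3 animals per study.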
# [2] = biological target: T1, Cytochrome P450 1A2 (Homo sapiens, UniProt P05177); assay: Inhibition of CYP1A2 (unknown origin); type: ADME
# T1 sequence (P05177 whole entry): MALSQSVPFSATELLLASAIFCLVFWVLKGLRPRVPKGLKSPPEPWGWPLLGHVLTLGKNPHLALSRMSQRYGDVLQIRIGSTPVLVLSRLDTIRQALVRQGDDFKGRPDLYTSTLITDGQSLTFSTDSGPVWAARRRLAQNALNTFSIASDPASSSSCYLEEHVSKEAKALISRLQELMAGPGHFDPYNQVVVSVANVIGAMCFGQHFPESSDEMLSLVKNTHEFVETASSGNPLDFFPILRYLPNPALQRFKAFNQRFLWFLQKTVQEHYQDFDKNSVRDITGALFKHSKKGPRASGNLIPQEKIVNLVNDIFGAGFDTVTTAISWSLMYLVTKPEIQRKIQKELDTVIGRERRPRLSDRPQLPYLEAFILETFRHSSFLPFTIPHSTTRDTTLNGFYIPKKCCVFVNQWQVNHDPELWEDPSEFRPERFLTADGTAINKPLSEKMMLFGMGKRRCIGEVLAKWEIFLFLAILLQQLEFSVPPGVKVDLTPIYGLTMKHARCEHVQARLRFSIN
# [3] = biological target: Cytochrome P450 2D6 (Homo sapiens, UniProt P10635); assay: Inhibition of CYP2D6 (unknown origin); type: ADME
# [4] = Lipophilicity, log D of the compound; type: physicochemical; conditions: octanol/water
# [5] = test system: Rattus norvegicus; assay: Antiinflammatory activity in Sprague-Dawley rat assessed as inhibition of LPS-induced bronchoalveolar lavage neutrophils at 1 mg/ml, inhalation administered as nebulized suspension; type: functional, organism-based
# Procedure, shortened: (§2)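 Rats were given the compound as an aqueous nebulized aerosol by nose-only inhalation 30 min before LPS challenge. Dose is expressed as mg/mL nebulizer concentration. Lung neutrophilia was the readout, and terminal lung concentration (nM) was measured. Groups held 8−10 animals per treatment.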
# [6] = biological target: Cytochrome P450 3A4 (Homo sapiens, UniProt P08684); assay: Inhibition of CYP3A4 (unknown origin); type: ADME
# [7] = biological target: Cytochrome P450 2C9 (Homo sapiens, UniProt P11712); assay: Inhibition of CYP2C9 (unknown origin); type: ADME
# [8] = biological target: 3',5'-cyclic-AMP phosphodiesterase 4B (Homo sapiens, UniProt Q07343); assay: Inhibition of human recombinant PDE4B using [3H]cAMP by packard topcount scintillation counting analysis
# [9] = Volume of distribution at steady state in rat at 1 mg/kg, iv; type: ADME, organism-based; set-up: dose 1 mg/kg, route intravenous; conditions: in vivo, read-out: Vdss
# [10] = biological target: Cytochrome P450 2C19 (Homo sapiens, UniProt P33261); assay: Inhibition of CYP2C19 (unknown origin); type: ADME
# [11] = Half life in rat at 1 mg/kg, iv; type: ADME, organism-based; set-up: dose 1 mg/kg, route intravenous; conditions: in vivo; procedure, shortened: as §1
# [12] = test system: PBMC; assay: Antiinflammatory activity in human PBMC assessed as inhibition of LPS-induced TNFalpha production after 20 hrs by fluorescence linked immunosorbant assay; type: functional, cell-based
# [13] = Fraction unbound in human plasma; type: ADME, cell-free
# [14] = Clearance in rat at 1 mg/kg, iv; type: ADME, organism-based; set-up: dose 1 mg/kg, route intravenous; conditions: in vivo; procedure, shortened: as §1
# [15] = Aqueous solubility of the compound at pH 7.4; type: physicochemical; conditions: aqueous medium
# [16] = test system: Rattus norvegicus; assay: Antiinflammatory activity in Sprague-Dawley rat assessed as inhibition of LPS-induced bronchoalveolar lavage neutrophils at 0.03 mg/ml, inhalation administered as nebulized suspension; type: functional, organism-based; procedure, shortened: as §2
# [17] = test system: Rattus norvegicus; assay: Antiinflammatory activity in Sprague-Dawley rat assessed as inhibition of LPS-induced bronchoalveolar lavage neutrophils at 0.01 mg/ml, inhalation administered as nebulized suspension; type: functional; procedure, shortened: as §2
# Cytochrome P450 2C9, sequence (P11712 whole entry): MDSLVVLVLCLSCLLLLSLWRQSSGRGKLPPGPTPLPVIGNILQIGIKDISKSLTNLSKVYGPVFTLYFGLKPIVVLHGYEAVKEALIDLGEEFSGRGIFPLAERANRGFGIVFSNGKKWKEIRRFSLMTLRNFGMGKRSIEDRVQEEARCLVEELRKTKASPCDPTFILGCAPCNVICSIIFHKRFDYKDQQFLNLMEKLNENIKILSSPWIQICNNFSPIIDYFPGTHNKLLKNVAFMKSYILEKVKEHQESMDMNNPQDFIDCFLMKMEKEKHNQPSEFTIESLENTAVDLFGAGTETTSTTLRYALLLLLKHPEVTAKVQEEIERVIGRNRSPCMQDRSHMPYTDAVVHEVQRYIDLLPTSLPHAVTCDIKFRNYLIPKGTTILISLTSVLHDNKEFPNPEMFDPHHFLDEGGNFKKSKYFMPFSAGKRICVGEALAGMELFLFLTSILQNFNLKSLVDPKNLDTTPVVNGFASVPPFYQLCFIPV
# Cytochrome P450 3A4, sequence (P08684 whole entry): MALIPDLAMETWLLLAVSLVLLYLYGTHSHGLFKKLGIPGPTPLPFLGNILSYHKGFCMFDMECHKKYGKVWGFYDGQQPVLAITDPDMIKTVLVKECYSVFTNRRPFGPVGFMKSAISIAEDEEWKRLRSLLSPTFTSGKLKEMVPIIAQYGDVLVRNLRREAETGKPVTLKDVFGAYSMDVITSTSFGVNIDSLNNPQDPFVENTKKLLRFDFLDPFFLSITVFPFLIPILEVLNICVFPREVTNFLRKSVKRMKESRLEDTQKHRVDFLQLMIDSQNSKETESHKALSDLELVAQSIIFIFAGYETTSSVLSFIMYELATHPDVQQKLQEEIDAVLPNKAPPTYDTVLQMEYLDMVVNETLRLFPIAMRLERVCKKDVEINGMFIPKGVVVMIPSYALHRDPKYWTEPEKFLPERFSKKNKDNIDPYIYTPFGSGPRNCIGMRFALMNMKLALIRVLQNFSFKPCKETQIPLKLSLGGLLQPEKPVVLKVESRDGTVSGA
# 3',5'-cyclic-AMP phosphodiesterase 4B, sequence (Q07343 whole entry): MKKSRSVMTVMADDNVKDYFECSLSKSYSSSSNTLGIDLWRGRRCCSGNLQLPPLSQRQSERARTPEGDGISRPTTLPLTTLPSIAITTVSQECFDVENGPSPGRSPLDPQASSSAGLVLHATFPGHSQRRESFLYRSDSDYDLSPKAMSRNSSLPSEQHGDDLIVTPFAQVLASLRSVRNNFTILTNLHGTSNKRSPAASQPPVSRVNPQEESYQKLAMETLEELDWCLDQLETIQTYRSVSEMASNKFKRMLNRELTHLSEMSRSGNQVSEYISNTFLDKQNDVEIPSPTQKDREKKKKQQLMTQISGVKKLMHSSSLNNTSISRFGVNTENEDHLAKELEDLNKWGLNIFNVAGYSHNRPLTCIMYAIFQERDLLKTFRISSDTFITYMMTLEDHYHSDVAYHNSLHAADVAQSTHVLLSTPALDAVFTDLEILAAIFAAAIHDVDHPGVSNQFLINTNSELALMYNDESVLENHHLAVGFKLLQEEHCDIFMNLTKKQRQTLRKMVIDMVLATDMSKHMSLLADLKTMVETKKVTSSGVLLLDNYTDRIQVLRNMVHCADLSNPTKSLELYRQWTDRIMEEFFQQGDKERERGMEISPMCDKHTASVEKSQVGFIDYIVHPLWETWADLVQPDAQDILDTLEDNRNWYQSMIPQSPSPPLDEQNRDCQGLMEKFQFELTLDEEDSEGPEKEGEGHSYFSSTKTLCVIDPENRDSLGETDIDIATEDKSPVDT
# Cytochrome P450 2C19, sequence (P33261 whole entry): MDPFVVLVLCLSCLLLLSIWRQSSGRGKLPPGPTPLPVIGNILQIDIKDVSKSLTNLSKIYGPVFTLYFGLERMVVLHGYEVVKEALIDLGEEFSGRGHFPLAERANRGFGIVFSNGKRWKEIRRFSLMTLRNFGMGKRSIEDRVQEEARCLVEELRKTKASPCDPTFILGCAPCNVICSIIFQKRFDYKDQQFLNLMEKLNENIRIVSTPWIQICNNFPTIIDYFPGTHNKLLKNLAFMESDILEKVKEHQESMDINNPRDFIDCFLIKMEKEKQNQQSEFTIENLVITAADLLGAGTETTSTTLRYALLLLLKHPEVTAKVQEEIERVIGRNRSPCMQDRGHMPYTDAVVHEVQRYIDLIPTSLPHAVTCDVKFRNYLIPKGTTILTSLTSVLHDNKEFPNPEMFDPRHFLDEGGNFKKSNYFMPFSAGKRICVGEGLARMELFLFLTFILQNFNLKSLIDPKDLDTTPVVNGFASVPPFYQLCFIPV
# Cytochrome P450 2D6, sequence (P10635 whole entry): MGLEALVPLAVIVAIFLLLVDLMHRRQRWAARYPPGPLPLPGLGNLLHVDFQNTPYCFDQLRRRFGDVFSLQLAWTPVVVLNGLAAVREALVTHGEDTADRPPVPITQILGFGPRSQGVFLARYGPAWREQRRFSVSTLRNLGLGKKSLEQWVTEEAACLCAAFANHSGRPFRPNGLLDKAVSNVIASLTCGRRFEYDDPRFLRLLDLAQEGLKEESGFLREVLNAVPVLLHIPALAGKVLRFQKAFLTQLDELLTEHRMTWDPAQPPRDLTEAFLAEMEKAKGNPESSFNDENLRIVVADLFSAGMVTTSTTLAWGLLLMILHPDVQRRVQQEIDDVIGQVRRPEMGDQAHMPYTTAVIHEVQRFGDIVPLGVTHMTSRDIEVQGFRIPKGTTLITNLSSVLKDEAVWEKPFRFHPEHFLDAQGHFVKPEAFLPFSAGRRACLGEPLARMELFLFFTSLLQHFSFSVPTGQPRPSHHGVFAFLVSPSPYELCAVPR
Compound,logD [4],IC50 [8] [nM],fraction unbound [13],solubility [15] [µM],IC50 [12] [nM],also measured
Cc1cccc2nc(C(=O)N[C@H]3CC[C@@H](NC(=O)c4cc(F)cnc4Oc4cccc(-c5ccc(CN6CCC(N7CCCC7)CC6)cc5)c4)CC3)cn12,3.2,0.0398,0.02,> 1400,0.251,Vz/F [1]: 80 L/kg; IC50 [2]: > 1000 nM; IC50 [3]: > 1000 nM; inhibition [5]: Active; IC50 [6]: > 1000 nM; IC50 [7]: > 1000 nM; Vd [9]: 60 L/kg; IC50 [10]: > 1000 nM; half-life [11]: 12 h; clearance [14]: 4.74 L/h/kg
C[C@@H]1CN(Cc2ccc(-c3cccc(Oc4ncc(F)cc4C(=O)N[C@H]4CC[C@@H](NC(=O)c5cc6ccccn6n5)CC4)c3)cc2)C[C@H](C)N1,2.7,–,0.045,580,0.0794,Vz/F [1]: 30 L/kg; IC50 [6]: 398 nM; IC50 [7]: > 1000 nM; Vd [9]: 13 L/kg; half-life [11]: 5.8 h; clearance [14]: 3.48 L/h/kg; inhibition [16]: Active
Cc1cccc2nc(C(=O)N[C@H]3CC[C@@H](NC(=O)c4cc(F)cnc4Oc4cccc(-c5ccc(CN6C[C@@H](C)N[C@@H](C)C6)cc5)c4)CC3)cn12,2.7,–,0.012,460,0.126,Vz/F [1]: 28 L/kg; IC50 [2]: > 1000 nM; IC50 [3]: > 1000 nM; IC50 [6]: > 1000 nM; IC50 [7]: > 1000 nM; Vd [9]: 14 L/kg; IC50 [10]: > 1000 nM; half-life [11]: 5.3 h; clearance [14]: 3.66 L/h/kg
Cc1cc(C(=O)N[C@H]2CC[C@@H](NC(=O)c3cc(F)cnc3Oc3cccc(-c4ccc(CN5C[C@@H](C)N[C@@H](C)C5)c(O)c4)c3)CC2)nn1C,2.4,–,0.12,890,–,–
Cc1csc(C(=O)N[C@H]2CC[C@@H](NC(=O)c3cc(F)cnc3Oc3cccc(-c4ccc(CN5C[C@@H](C)N[C@@H](C)C5)cc4CN4CCOCC4)c3)CC2)n1,–,–,–,–,–,inhibition [17]: Active; inhibition [16]: Active
Cc1csc(C(=O)N[C@H]2CC[C@@H](NC(=O)c3cc(F)cnc3Oc3cccc(-c4ccc(CN5C[C@@H](C)N[C@@H](C)C5)cc4)c3)CC2)n1,–,0.0316,–,–,–,–
Cc1cc(C(=O)N[C@H]2CC[C@@H](NC(=O)c3cc(F)cnc3Oc3cccc(-c4cccc(CN5C[C@@H](C)N[C@@H](C)C5)c4)c3)CC2)nn1C,2.1,–,0.18,> 1500,0.0794,–

# Second part, led by results:
logD [4],IC50 [8] [nM],fraction unbound [13],solubility [15] [µM],Compound,IC50 [12] [nM],also measured
2.8,–,0.091,470,Cc1cc(C(=O)N[C@H]2CC[C@@H](NC(=O)c3cc(F)cnc3Oc3cccc(-c4cccc(CN5C[C@@H](C)N[C@@H](C)C5)c4O)c3)CC2)nn1C,3.16,–
–,0.316,–,–,CN(C)Cc1cc(O)ccc1-c1cccc(Oc2ncc(F)cc2C(=O)N[C@H]2CC[C@@H](NC(=O)c3cccc4ocnc34)CC2)c1,–,–
–,0.316,–,–,O=C(N[C@H]1CC[C@@H](NC(=O)c2nc3ccccc3[nH]c2=O)CC1)c1cc(F)cnc1Oc1cccc(-c2ccc(O)cc2CN2CCOCC2)c1,–,–
–,20,–,–,CN(C)Cc1cc(O)ccc1-c1cccc(Oc2ncc(F)cc2C(=O)N[C@H]2CC[C@@H](NC(=O)c3cccc4oc(=O)[nH]c34)CC2)c1,–,–
